Measurements as given in ChEMBL document CHEMBL1138520, “Molecular and conformational determinants of pituitary adenylate cyclase-activating polypeptide (PACAP) for activation of the PAC1 receptor” (J Med Chem, 2009).
pEC50, pIC50: −log10 of the molar value.

Experiments:
[1] = molecular target: T1, Pituitary adenylate cyclase-activating polypeptide type I receptor (Homo sapiens, UniProt P41586); experiment: Displacement of [125I]Ac-PACAP27 from human recombinant PAC1 receptor expressed in CHO cells by gamma- counter; format: cell-based
Target sequence in this assay (P41586 whole entry): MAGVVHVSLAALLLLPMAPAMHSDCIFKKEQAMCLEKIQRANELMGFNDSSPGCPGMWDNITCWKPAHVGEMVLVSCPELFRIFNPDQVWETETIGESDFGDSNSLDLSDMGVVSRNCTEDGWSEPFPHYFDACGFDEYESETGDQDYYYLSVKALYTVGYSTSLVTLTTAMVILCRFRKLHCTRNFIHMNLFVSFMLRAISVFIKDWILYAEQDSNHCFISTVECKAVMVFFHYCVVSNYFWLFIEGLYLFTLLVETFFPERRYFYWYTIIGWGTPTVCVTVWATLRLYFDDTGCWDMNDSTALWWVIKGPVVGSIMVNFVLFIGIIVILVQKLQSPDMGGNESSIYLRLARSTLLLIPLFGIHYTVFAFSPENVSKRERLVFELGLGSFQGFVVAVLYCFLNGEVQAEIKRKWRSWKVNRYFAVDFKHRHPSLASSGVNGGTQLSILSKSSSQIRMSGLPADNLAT

[2] = molecular target: T1, Pituitary adenylate cyclase-activating polypeptide type I receptor; experiment: Agonist activity at human recombinant PAC1 receptor expressed in CHO cells assessed as PACAP38-induced calcium mobilization by FLIPR assay; format: functional, cell-based
In short: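 CHO cells stably expressing recombinant human PAC1, plated 24 h before assay, loaded with fluo-4 AM for 60 min at 37 °C in the dark, then rinsed into HBSS for 15 min at 37 °C. EC50 and efficacy came from nonlinear regression; 4-10 independent assays in duplicate.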
Target sequence in this assay (P41586 whole entry): as above

[3] = molecular target: T1, Pituitary adenylate cyclase-activating polypeptide type I receptor; experiment: Agonist activity at human recombinant PAC1 receptor expressed in CHO cells assessed as PACAP38-induced calcium mobilization by FLIPR assay relative to PACAP38; format: functional, cell-based
In short: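 CHO cells stably expressing recombinant human PAC1, plated 24 h before assay, loaded with fluo-4 AM for 60 min at 37 °C in the dark, then rinsed into HBSS for 15 min at 37 °C. Peptide was added 18 s into a 150 s read (ex 480/em 525 nm), at final concentrations of 1 × 10-12 to 1 × 10^-5 M. Response was normalised to 1 × 10^-5 M PACAP38 on each plate. EC50 and efficacy came from nonlinear regression; 4-10 independent assays in duplicate.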
Target sequence in this assay (P41586 21-468 limits assumed): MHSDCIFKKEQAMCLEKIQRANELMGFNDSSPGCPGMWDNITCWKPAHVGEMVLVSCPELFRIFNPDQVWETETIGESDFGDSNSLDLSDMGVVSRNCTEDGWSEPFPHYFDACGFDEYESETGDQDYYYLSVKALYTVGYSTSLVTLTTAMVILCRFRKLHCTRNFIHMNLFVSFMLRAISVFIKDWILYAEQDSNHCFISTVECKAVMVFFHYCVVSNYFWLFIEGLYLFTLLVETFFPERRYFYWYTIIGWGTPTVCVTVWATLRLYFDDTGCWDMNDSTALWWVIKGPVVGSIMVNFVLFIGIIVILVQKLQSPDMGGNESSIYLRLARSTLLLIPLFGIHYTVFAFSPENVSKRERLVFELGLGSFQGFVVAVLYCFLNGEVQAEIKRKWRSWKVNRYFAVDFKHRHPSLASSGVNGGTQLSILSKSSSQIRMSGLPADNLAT

## CC[C@H](C)[C@H](NC(=O)CNC(=O)[C@H](CC(=O)O)NC(=O)[C@@H]1CCCN1C(=O)[C@@H](N)Cc1cnc[nH]1)C(=O)N[C@@H](Cc1ccccc1)C(=O)N[C@H](C(=O)N[C@@H](CC(=O)O)C(=O)N[C@@H](CO)C(=O)N[C@@H](Cc1ccc(O)cc1)C(=O)N[C@@H](CO)C(=O)N[C@@H](CCCNC(=N)N)C(=O)N[C@@H](Cc1ccc(O)cc1)C(=O)N[C@@H](CCCNC(=N)N)C(=O)N[C@@H](CCCCN)C(=O)N[C@@H](CCC(N)=O)C(=O)N[C@@H](CCSC)C(=O)N[C@@H](C)C(=O)N[C@H](C(=O)N[C@@H](CCCCN)C(=O)N[C@@H](CCCCN)C(=O)N[C@@H](Cc1ccc(O)cc1)C(=O)N[C@@H](CC(C)C)C(=O)N[C@@H](C)C(=O)N[C@@H](C)C(=O)N[C@H](C(=O)N[C@@H](CC(C)C)C(=O)NCC(=O)N[C@@H](CCCCN)C(=O)N[C@@H](CCCNC(=N)N)C(=O)N[C@@H](Cc1ccc(O)cc1)C(=O)N[C@@H](CCCCN)C(=O)N[C@@H](CCC(N)=O)C(=O)N[C@@H](CCCNC(=N)N)C(=O)N[C@H](C(=O)N[C@@H](CCCCN)C(=O)N[C@@H](CC(N)=O)C(=O)N[C@@H](CCCCN)C(N)=O)C(C)C)C(C)C)C(C)C)[C@@H](C)O
[1]
  pIC50: 8.07
[2]
  pEC50: 8.39
[3]
  Emax: 89.3%

## CC[C@H](C)[C@H](NC(=O)CNC(=O)[C@H](CC(=O)O)NC(=O)[C@H](CO)NC(=O)[C@H](N)Cc1cnc[nH]1)C(=O)N[C@@H](Cc1ccccc1)C(=O)N[C@H](C(=O)N[C@@H](CC(=O)O)C(=O)N[C@@H](CO)C(=O)N[C@@H](Cc1ccc(O)cc1)C(=O)N[C@@H](CO)C(=O)N[C@@H](CCCNC(=N)N)C(=O)N[C@@H](Cc1ccc(O)cc1)C(=O)N[C@@H](CCCNC(=N)N)C(=O)N[C@@H](CCCCN)C(=O)N[C@@H](CCC(N)=O)C(=O)N[C@@H](CCSC)C(=O)N[C@@H](C)C(=O)N[C@H](C(=O)N[C@@H](CCCCN)C(=O)N[C@@H](CCCCN)C(=O)N[C@@H](Cc1ccc(O)cc1)C(=O)N[C@@H](CC(C)C)C(=O)N[C@@H](C)C(=O)N[C@@H](C)C(=O)N[C@H](C(=O)N[C@@H](CC(C)C)C(=O)NCC(=O)N[C@@H](CCCCN)C(=O)N[C@@H](CCCNC(=N)N)C(=O)N[C@@H](Cc1ccc(O)cc1)C(=O)N[C@@H](CCCCN)C(=O)N[C@@H](CCC(N)=O)C(=O)N[C@@H](CCCNC(=N)N)C(=O)N[C@H](C(=O)N[C@@H](CCCCN)C(=O)N[C@@H](CC(N)=O)C(=O)N[C@@H](CCCCN)C(N)=O)C(C)C)C(C)C)C(C)C)[C@@H](C)O
[2]
  pEC50: 8.54
[3]
  Emax: 107%

## CC[C@H](C)[C@H](NC(=O)CNC(=O)[C@H](CC(=O)O)NC(=O)[C@H](CO)N(C)C(=O)[C@@H](N)Cc1cnc[nH]1)C(=O)N[C@@H](Cc1ccccc1)C(=O)N[C@H](C(=O)N[C@@H](CC(=O)O)C(=O)N[C@@H](CO)C(=O)N[C@@H](Cc1ccc(O)cc1)C(=O)N[C@@H](CO)C(=O)N[C@@H](CCCNC(=N)N)C(=O)N[C@@H](Cc1ccc(O)cc1)C(=O)N[C@@H](CCCNC(=N)N)C(=O)N[C@@H](CCCCN)C(=O)N[C@@H](CCC(N)=O)C(=O)N[C@@H](CCSC)C(=O)N[C@@H](C)C(=O)N[C@H](C(=O)N[C@@H](CCCCN)C(=O)N[C@@H](CCCCN)C(=O)N[C@@H](Cc1ccc(O)cc1)C(=O)N[C@@H](CC(C)C)C(=O)N[C@@H](C)C(=O)N[C@@H](C)C(=O)N[C@H](C(=O)N[C@@H](CC(C)C)C(N)=O)C(C)C)C(C)C)[C@@H](C)O
[2]
  pEC50: 7.31
[3]
  Emax: 93%
